Test results from ChEMBL document CHEMBL1149351, “4-Amino-2-alkyl-butyramides as small molecule CCR2 antagonists with favorable pharmacokinetic properties” (Bioorg Med Chem Lett, 2006).

Tests used:
[1] = target: T1, C-C chemokine receptor type 2 (Homo sapiens, UniProt P41597); assay: Displacement of [125I]MCP-1 from human CCR2b expressed in human monocyte cells; assay type: cell-based
Procedure, shortened: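 Human monocytes (5 × 10⁴) incubated with ¹²⁵I-hMCP-1 (20–50 pM; 2200 Ci/mmol) plus varying unlabeled competitor, 60 min at room temperature, in 50 mM HEPES, 5 mM MgCl₂, 1 mM CaCl₂, pH 7.4. Stopped by filtration on PEI-presoaked GF/B filters, washed with 25 mM HEPES pH 7.5/500 mM NaCl, then scintillation counted. Means of at least two separate experiments.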
Target sequence in this assay (P41597 whole entry): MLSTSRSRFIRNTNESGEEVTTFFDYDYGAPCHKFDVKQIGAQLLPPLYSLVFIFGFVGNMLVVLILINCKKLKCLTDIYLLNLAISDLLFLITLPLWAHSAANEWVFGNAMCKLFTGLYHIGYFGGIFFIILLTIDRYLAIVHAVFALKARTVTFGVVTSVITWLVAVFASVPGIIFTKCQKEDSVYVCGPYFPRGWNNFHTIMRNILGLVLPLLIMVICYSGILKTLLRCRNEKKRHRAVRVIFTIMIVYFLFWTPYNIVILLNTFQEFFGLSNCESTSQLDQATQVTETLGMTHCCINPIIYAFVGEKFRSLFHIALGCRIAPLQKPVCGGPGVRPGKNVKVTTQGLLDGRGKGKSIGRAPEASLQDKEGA

[2] = target: T1, C-C chemokine receptor type 2; assay: Displacement of [125I]MCP-1 from human CCR2b expressed in CHO cells; assay type: cell-based
Target sequence in this assay (P41597 whole entry): as above

[3] = target: T1, C-C chemokine receptor type 2; assay: Inhibition of [125I]MCP-1 binding to human CCR2b expressed in CHO cells at 1 uM; assay type: cell-based
Target sequence in this assay (P41597 whole entry, looked up): as the sequence (P41597 whole entry) above

Rattus norvegicus [4] = assay: Tmax in Sprague-Dawley rat at 3 mg/kg, po; assay type: ADME, organism-based; design: dose 3 mg/kg, route oral; details: in vivo
[5] = target: C-C chemokine receptor type 5 (Homo sapiens) (UniProt P51681); assay: Inhibition of CCR5 at 1 uM
[6] = target: T2, C-C chemokine receptor type 3 (Homo sapiens) (UniProt P51677); assay: Inhibition of human CCR3 at 4 uM
T2 sequence (whole entry): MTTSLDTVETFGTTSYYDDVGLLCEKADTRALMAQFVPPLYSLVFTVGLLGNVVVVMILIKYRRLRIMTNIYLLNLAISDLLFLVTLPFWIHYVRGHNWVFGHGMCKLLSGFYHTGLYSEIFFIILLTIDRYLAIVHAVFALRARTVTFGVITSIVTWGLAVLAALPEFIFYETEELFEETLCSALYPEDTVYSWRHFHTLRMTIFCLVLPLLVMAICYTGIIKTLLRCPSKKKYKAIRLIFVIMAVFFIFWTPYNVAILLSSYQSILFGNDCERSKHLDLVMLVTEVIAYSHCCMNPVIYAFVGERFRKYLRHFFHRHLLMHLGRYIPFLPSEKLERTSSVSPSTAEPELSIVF

[7] = target: T1, C-C chemokine receptor type 2; assay: Activity at CCR2b by calcium flux based FLIPR assay in CHO cells; assay type: functional, cell-based
Target sequence in this assay (P41597 whole entry): as the sequence (P41597 whole entry) above

[8] = target: T3, C-C chemokine receptor type 1 (Homo sapiens) (UniProt P32246); assay: Inhibition of human CCR1 at 1 uM
T3 sequence (whole entry): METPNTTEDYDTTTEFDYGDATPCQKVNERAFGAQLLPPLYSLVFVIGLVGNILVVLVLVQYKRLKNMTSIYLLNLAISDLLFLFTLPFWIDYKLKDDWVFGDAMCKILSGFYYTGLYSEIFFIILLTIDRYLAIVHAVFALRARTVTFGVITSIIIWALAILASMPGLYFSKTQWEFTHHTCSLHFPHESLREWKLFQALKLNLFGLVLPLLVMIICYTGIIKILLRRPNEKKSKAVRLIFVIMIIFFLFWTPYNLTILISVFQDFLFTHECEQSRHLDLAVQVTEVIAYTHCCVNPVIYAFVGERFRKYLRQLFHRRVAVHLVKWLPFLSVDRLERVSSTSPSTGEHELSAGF

Rattus norvegicus [9] = assay: Oral bioavailability in Sprague-Dawley rat at 3 mg/kg, po; assay type: ADME, organism-based; details: in vivo
[10] = Cmax in Sprague-Dawley rat at 3 mg/kg, po; assay type: ADME, organism-based; design: dose 3 mg/kg, route oral; details: in vivo
[11] = target: C-C chemokine receptor type 8 (Homo sapiens) (UniProt P51685); assay: Inhibition of CCR8 at 1 uM
[12] = Volume of distribution in Sprague-Dawley rat at 1 mg/kg, iv; assay type: ADME, organism-based; design: dose 1 mg/kg, route intravenous; details: in vivo, read-out: Vdss
Rattus norvegicus [13] = assay: AUC in Sprague-Dawley rat at 1 mg/kg, iv; assay type: ADME, organism-based, Plasma; design: dose 1 mg/kg, route intravenous; details: in vivo
[14] = Clearance in Sprague-Dawley rat at 1 mg/kg, iv; assay type: ADME, organism-based; design: dose 1 mg/kg, route intravenous; details: in vivo
[15] = Half life in Sprague-Dawley rat at 1 mg/kg, iv; assay type: ADME, organism-based; design: dose 1 mg/kg, route intravenous; details: in vivo
Rattus norvegicus [16] = assay: AUC in Sprague-Dawley rat at 3 mg/kg, po; assay type: ADME, organism-based, Plasma; design: dose 3 mg/kg, route oral; details: in vivo
[17] = target: C-X-C chemokine receptor type 4 (Homo sapiens) (UniProt P61073); assay: Inhibition of human CXCR4 at 1 uM
[18] = target: T1, C-C chemokine receptor type 2; assay: Inhibition of [125I]MCP-1 binding to human CCR2b expressed in human monocyte cells at 1 uM; assay type: cell-based
Procedure, shortened: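 Competition binding on human monocytes (5 × 10⁴ cells) with ¹²⁵I-hMCP-1 (20–50 pM) in 50 mM HEPES, 5 mM MgCl₂, 1 mM CaCl₂, pH 7.4, for 60 min at room temperature. Stopped by filtration through filters presoaked in 0.1% polyethyleneimine, washed with 25 mM HEPES pH 7.5 plus 500 mM NaCl. Bound label read by scintillation counting. Mean of at least two separate experiments.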
Target sequence in this assay (P41597 whole entry, looked up): as the sequence (P41597 whole entry) above

Chain of C-X-C chemokine receptor type 4 (Homo sapiens) (P61073 whole entry): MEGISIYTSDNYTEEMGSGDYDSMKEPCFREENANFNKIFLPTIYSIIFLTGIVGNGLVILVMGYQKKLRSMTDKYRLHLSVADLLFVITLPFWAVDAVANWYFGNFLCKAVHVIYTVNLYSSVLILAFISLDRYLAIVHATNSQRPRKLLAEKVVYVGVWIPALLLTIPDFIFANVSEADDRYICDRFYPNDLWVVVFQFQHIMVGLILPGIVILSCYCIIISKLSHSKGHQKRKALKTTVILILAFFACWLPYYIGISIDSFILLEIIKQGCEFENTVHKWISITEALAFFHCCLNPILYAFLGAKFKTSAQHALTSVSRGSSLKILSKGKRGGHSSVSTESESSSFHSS
Chain of C-C chemokine receptor type 5 (Homo sapiens) (P51681 whole entry, looked up): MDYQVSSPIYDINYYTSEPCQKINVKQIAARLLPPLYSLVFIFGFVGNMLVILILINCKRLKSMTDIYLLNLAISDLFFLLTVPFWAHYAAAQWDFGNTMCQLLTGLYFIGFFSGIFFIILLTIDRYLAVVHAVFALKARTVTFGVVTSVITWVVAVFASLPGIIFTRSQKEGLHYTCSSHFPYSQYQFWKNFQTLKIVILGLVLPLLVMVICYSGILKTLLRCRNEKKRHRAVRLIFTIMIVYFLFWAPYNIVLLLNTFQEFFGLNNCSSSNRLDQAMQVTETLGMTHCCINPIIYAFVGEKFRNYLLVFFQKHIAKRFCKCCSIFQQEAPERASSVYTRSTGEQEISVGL
Chain of C-C chemokine receptor type 8 (Homo sapiens) (P51685 whole entry): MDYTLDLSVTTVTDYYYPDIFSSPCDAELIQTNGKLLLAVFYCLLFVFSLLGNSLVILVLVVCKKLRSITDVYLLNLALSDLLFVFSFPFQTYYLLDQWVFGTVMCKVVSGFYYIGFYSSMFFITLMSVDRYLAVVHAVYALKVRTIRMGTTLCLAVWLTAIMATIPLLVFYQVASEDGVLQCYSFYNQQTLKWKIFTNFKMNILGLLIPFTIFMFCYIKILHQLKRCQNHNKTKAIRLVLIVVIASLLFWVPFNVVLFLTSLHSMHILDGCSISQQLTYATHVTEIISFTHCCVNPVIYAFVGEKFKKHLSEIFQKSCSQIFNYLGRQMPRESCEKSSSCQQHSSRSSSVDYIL

Row | SMILES | IC50 [1] [µM] | IC50 [2] [µM] | further results
1 | C[C@H]1CN(CC[C@@H](C(=O)NCc2cc(C(F)(F)F)cc(C(F)(F)F)c2)C2CC2)CC[C@@]12C=Cc1ccccc12 | 0.013 | 0.08 | –
2 | CC(O)C(CCN1CC[C@@]2(C=Cc3ccccc32)[C@@H](C)C1)C(=O)NCc1cc(C(F)(F)F)cc(C(F)(F)F)c1 (stereo partly drawn) | 0.048 | – | –
3 | CC(=O)Nc1ncc(S(=O)(=O)NC(CCN2CCC3(C=Cc4ccccc43)CC2)C(=O)NCc2cc(C(F)(F)F)cc(C(F)(F)F)c2)s1 (stereo not drawn) | – | – | inhibition [3]: 45%
4 | O=C(NCc1cc(C(F)(F)F)cc(C(F)(F)F)c1)[C@@H](CCN1CCC(c2ccccc2)CC1)C1CC1 | 0.129 | 0.285 | –
5 | CC(O)C(CCN1CCC(c2ccc(F)cc2)CC1)C(=O)NCc1cc(C(F)(F)F)cc(C(F)(F)F)c1 (stereo not drawn) | 0.462 | – | –
6 | CC[C@H]1CN(CC[C@H](C(=O)NCc2cc(C(F)(F)F)cc(C(F)(F)F)c2)c2ccc(F)cc2)CC[C@@]12C=Cc1ccccc12 | – | 0.437 | –
7 | O=C(NCc1cc(C(F)(F)F)cc(C(F)(F)F)c1)C(CCN1CCC2(C=Cc3ccccc32)CC1)C1CC1 (stereo not drawn) | 0.038 | 0.069 | –
8 | CS(=O)(=O)NC(CCN1CCC2(C=Cc3ccccc32)CC1)C(=O)NCc1cc(C(F)(F)F)cc(C(F)(F)F)c1 (stereo not drawn) | – | 0.244 | –
9 | NC(CCN1CCC2(C=Cc3ccccc32)CC1)C(=O)NCc1cc(C(F)(F)F)cc(C(F)(F)F)c1 (stereo not drawn) | – | – | inhibition [3]: 33%
10 | O=C(NCc1cc(C(F)(F)F)cc(C(F)(F)F)c1)C(CCN1CCC2(C=Cc3ccccc32)CC1)Cc1ccccc1 (stereo not drawn) | 0.232 | 0.298 | –
11 | CC(=O)N1CCCC(C(CCN2CCC3(C=Cc4ccccc43)CC2)C(=O)NCc2cc(C(F)(F)F)cc(C(F)(F)F)c2)C1 (stereo not drawn) | 0.08 | 0.66 | –
12 | C[C@H]1CN(CC[C@H](C(=O)NCc2cc(C(F)(F)F)cc(C(F)(F)F)c2)C2CC2)CC[C@@]12C=Cc1ccccc12 | 0.004 | 0.014 | Tmax (Rattus norvegicus [4]): 4.67 µM; inhibition [5]: 38%; inhibition [6]: 3%; IC50 [7]: 0.004 µM; inhibition [8]: -5%; F (Rattus norvegicus [9]): 98%; Cmax [10]: 1.58 µM; inhibition [11]: 9%; Vd [12]: 2.19 L/kg; AUC (Rattus norvegicus [13]): 4.17 µM·h; clearance [14]: 0.442 L/h/kg; half-life [15]: 4.11 h; AUC (Rattus norvegicus [16]): 4.08 µM·h; inhibition [17]: 8%
13 | CS(=O)(=O)N1CCCC(C(CCN2CCC3(C=Cc4ccccc43)CC2)C(=O)NCc2cc(C(F)(F)F)cc(C(F)(F)F)c2)C1 (stereo not drawn) | – | 0.783 | inhibition [18]: 70%
14 | C=CC[C@H](CCN1CCC2(C=Cc3ccccc32)CC1)C(=O)NCc1cc(C(F)(F)F)cc(C(F)(F)F)c1 | 0.037 | 0.193 | –
15 | CCC[C@H](CCN1CCC(c2ccccc2)CC1)C(=O)NCc1cc(C(F)(F)F)cc(C(F)(F)F)c1 | 0.042 | 0.126 | –
16 | O=C1NCC(C(=O)NC(CCN2CCC3(C=Cc4ccccc43)CC2)C(=O)NCc2cc(C(F)(F)F)cc(C(F)(F)F)c2)N1 (stereo not drawn) | – | 0.525 | –
17 | O=C(NCc1cc(C(F)(F)F)cc(C(F)(F)F)c1)C(CCN1CCC2(C=Cc3ccccc32)CC1)C1CCCCC1 (stereo not drawn) | 0.073 | 0.16 | –
18 | C[C@@H](CCN1CCC2(C=Cc3ccccc32)CC1)C(=O)NCc1cc(C(F)(F)F)cc(C(F)(F)F)c1 | 0.086 | 0.605 | –

Row | SMILES | IC50 [1] [µM] | IC50 [2] [µM] | further results
19 | O=C(CCCN1CCC2(C=Cc3ccccc32)CC1)NCc1cc(C(F)(F)F)cc(C(F)(F)F)c1 | – | 0.57 | inhibition [18]: 80%
20 | COC(=O)C[C@@H](CCN1CCC(c2ccccc2)CC1)C(=O)NCc1cc(C(F)(F)F)cc(C(F)(F)F)c1 | – | – | inhibition [3]: 38%
21 | COC(=O)NC(CCN1CCC2(C=Cc3ccccc32)CC1)C(=O)NCc1cc(C(F)(F)F)cc(C(F)(F)F)c1 (stereo not drawn) | – | 0.805 | –
22 | C=CC[C@H](CCN1CCC(c2ccccc2)CC1)C(=O)NCc1cc(C(F)(F)F)cc(C(F)(F)F)c1 | 0.216 | 0.642 | –
23 | C[C@H]1CN(CCCC(=O)NCc2cc(C(F)(F)F)cc(C(F)(F)F)c2)CC[C@@]12C=Cc1ccccc12 | 0.093 | 0.173 | –
24 | C[C@H]1CN(CC[C@H](C(=O)NCc2cc(C(F)(F)F)cc(C(F)(F)F)c2)C2CCC2)CC[C@@]12C=Cc1ccccc12 | 0.012 | 0.028 | IC50 [7]: 0.011 µM
25 | CC(C)[C@H](CCN1CCC2(C=Cc3ccccc32)CC1)C(=O)NCc1cc(C(F)(F)F)cc(C(F)(F)F)c1 | 0.047 | 0.204 | –
26 | C[C@H]1CN(CC[C@H](CC2CC2)C(=O)NCc2cc(C(F)(F)F)cc(C(F)(F)F)c2)CC[C@@]12C=Cc1ccccc12 | 0.009 | 0.025 | IC50 [7]: 0.003 µM
27 | O=C(NCc1cc(C(F)(F)F)cc(C(F)(F)F)c1)[C@@H](CCN1CCC(c2ccc(F)cc2)CC1)C1CC1 | 0.072 | 0.28 | –
28 | C[C@H]1CN(CC[C@H](C(=O)NCc2cc(C(F)(F)F)cc(C(F)(F)F)c2)c2ccc(F)cc2)CC[C@@]12C=Cc1ccccc12 | – | 0.067 | –
29 | O=CNC(CCN1CCC2(C=Cc3ccccc32)CC1)C(=O)NCc1cc(C(F)(F)F)cc(C(F)(F)F)c1 (stereo not drawn) | – | – | inhibition [3]: 25%
30 | O=C(NCc1cc(C(F)(F)F)cc(C(F)(F)F)c1)[C@@H](CCN1CCC2(C=Cc3ccccc32)CC1)C1CC1 | 0.015 | 0.098 | –
31 | COC(=O)C[C@H](CCN1CCC(c2ccccc2)CC1)C(=O)NCc1cc(C(F)(F)F)cc(C(F)(F)F)c1 | – | – | inhibition [3]: 42%
32 | C[C@H](CCN1CCC2(C=Cc3ccccc32)CC1)C(=O)NCc1cc(C(F)(F)F)cc(C(F)(F)F)c1 | 0.037 | 0.231 | –
33 | O=C(NCc1cc(C(F)(F)F)cc(C(F)(F)F)c1)C(CCN1CCC2(C=Cc3ccccc32)CC1)NS(=O)(=O)C(F)(F)F (stereo not drawn) | – | 0.125 | –
34 | O=C(NCc1cc(C(F)(F)F)cc(C(F)(F)F)c1)C(CCN1CCC2(C=Cc3ccccc32)CC1)NS(=O)(=O)c1cccs1 (stereo not drawn) | – | – | inhibition [3]: 20%
35 | CC(C)[C@@H](CCN1CCC2(C=Cc3ccccc32)CC1)C(=O)NCc1cc(C(F)(F)F)cc(C(F)(F)F)c1 | 0.072 | 0.349 | –
36 | O=C(NCc1cc(C(F)(F)F)cc(C(F)(F)F)c1)C(CCN1CCC2(C=Cc3ccccc32)CC1)NS(=O)(=O)c1ccccc1 (stereo not drawn) | – | – | inhibition [3]: 7%
